Measurements gathered from unrelated publications.
Each line is one published result; the experiments were not run side by side.
Target: Dual specificity tyrosine-phosphorylation-regulated kinase 1B (DYRK1B, Homo sapiens, UniProt Q9Y463)

The remaining binding of `Nc1ncc(-c2nc(N3CCOCC3)nc(N3CCOCC3)n2)c(C(F)F)n1` is reported as 76% (cell-free assay, competition with immobilised ligand; 10 µM).
`Cn1cc(-c2cc(F)cc(N3CCn4c(cc5c4CCCC5)C3=O)c2CO)cc(Nc2ccc(N3CCN(C4COC4)CC3)cn2)c1=O` gave an inhibition of 6% (enzyme activity, inhibitor; 0.1 µM).
With `CC#CC(=O)Nc1cc2c(Nc3ccc(F)c(Cl)c3)ncnc2cn1` the remaining activity was 103% (enzyme activity, inhibitor, radiometric; 0.5 µM).
For `COc1cc(Nc2ncc(F)c(Nc3ccc4c(n3)NC(=O)C(C)(C)O4)n2)cc(OC)c1OC`, the inhibition was 78% (binding, competition with immobilised ligand; 10 µM).
`Cn1cncc1[C@@](O)(COc1ccc(C#N)cc1-c1ccc(OC(F)(F)F)cc1)c1ccc(C#N)cc1` has a remaining binding of 38% (cell-free assay, competition with immobilised ligand; 1 µM).
With `Cc1nn(C)cc1-c1nc2c(N3CCN(Cc4ccc(Cl)cc4)CC3)c(Cl)cnc2[nH]1` the remaining binding was 75% (binding, competition with immobilised ligand; 1 µM).
The inhibition of `Cn1cc(-c2cccc(N3CCc4c(sc5c4CC(C)(C)C5)C3=O)c2CO)cc(Nc2ccncn2)c1=O` is reported as 2% (enzyme activity, inhibitor; 1 µM).
`CC(C)(C)c1nc(-c2cccc(NS(=O)(=O)c3c(F)cccc3F)c2F)c(-c2ccnc(N)n2)s1` gave a remaining activity of 98% (enzyme activity, inhibitor, radiometric; 1 µM).
With `COc1ncccc1-c1cnn2ccc(N3CCN(C(=O)OC(C)C)CC3)nc12` the remaining binding was 65% (binding, competition with immobilised ligand; 1 µM).
`N#CC1(c2ccccn2)CCN(Cc2cc(C(=O)O)c(=O)n3ccccc23)CC1` gave a remaining binding of 98% (cell-free assay, competition with immobilised ligand; 1 µM).
The remaining activity of `O=C1NC(=O)C(c2cn(CCCn3ccnc3)c3ccccc23)=C1Nc1ccccc1` is reported as 56.3% (enzyme activity, inhibitor, radiometric; 0.5 µM).
The remaining activity of `CC(C)(C)c1nc2c(s1)c1nc(N)ncc1c1ccc(NS(=O)(=O)c3c(F)cccc3F)c(F)c12` is reported as 106% (enzyme activity, inhibitor, radiometric; 1 µM).
`COc1ccc(COc2ccc(Cc3cnc(N)nc3N)cc2OC)cc1` has a remaining activity of 104% (enzyme activity, inhibitor, radiometric; 0.5 µM).
With `COCc1c(-c2cc3cc(C)cc(OC)c3s2)c2c(N)ncnn2c1CN1CCNC(=O)C1` the inhibition was 71% (cell-free assay, competition with immobilised ligand; 1 µM).
`C=CC(=O)N1CCC[C@@H](n2nc(-c3ccc(Oc4ccccc4)cc3)c3c(N)ncnc32)C1` gave a remaining signal of 125% (cell-free assay; 10 µM).
